MrgX1 allo act: positive allosteric modulators of MrgX1, primary screen, HEK293 cells, Fluo-4 calcium flux. Mas-related G-protein coupled receptor member X1 (Homo sapiens), Q96LB2. 310,000 tested, 0.63% active. B-score at 10 µM. FDSS; active compounds read high. AID 588675, 2011;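 active = plate-corrected calcium response at least 3 library SD above typical, normal starting fluorescence, not activating the receptor alone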;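 note: compound read alongside a low EC10 to EC30 dose of BAM8-22 agonist; peak minus trough fluorescence over baseline measured at the second addition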
Target sequence (Q96LB2 whole entry, looked up): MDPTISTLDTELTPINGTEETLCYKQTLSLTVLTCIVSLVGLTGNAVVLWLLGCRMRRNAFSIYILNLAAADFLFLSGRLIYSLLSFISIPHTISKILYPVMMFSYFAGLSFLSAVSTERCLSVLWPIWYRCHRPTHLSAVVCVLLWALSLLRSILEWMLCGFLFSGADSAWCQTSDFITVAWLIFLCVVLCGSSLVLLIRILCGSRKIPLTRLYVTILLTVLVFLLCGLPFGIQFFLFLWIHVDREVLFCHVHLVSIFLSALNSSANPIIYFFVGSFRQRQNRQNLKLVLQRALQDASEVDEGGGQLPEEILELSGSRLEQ
MrgX1 agonist: agonists of human MrgX1 receptor, primary screen, HEK293 cells, Fluo-4 calcium flux; Mas-related G-protein coupled receptor member X1 (Homo sapiens), Q96LB2; Fluo-4 calcium fluorescence, agonist mode; active compounds read high; B-score at 10 µM; 310,000 tested, 0.44% active; AID 588627, 2011;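 active = calcium response B-score plate-corrected fluorescence ratio at least 3 library SD, with starting fluorescence B-score inside 5 SD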
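Material – MrgX1-expressing HEK293 cells · Input – 15,000 cells seeded per well · Dosing – compound as first of three additions · Times – overnight seeding, then 1 h dark dye loading · Measured by – kinetic Fluo-4 NW fluorescence of intracellular calcium · Read-out – B-scored fluorescence response ratio · Benchmarks – positive and negative control wells on each plate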
RGS4 inh: RGS4 inhibitors, primary screen, cell-based, HEK293 M3R inducible RGS4, calcium flux. Fluo-4 calcium flux; active compounds read high; triggered by carbachol at its EC20. B-score at 10 µM. 310,000 tested, 0.45% active. AID 463165, 2010;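 active = B-score, a plate-corrected calcium signal, over three deviations above library mean, with baseline fluorescence within five deviations of library mean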;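 note: RGS4 expression induced by doxycycline in cells with stable M3 receptor; B-score is computed from the integrated fluorescence ratio over baseline after carbachol; higher B-score means a larger calcium signal and so more RGS4 inhibition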
Target sequence (P49798 whole entry, looked up): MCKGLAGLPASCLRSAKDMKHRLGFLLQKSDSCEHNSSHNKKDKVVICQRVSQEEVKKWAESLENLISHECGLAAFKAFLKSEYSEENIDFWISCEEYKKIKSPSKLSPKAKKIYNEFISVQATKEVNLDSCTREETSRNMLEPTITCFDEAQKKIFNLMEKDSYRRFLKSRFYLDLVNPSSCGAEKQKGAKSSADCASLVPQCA
MrgX1 antag: antagonists of human MrgX1 receptor, primary screen, HEK293 cells, Fluo-4 calcium flux; BAM8-22 antagonism; active compounds read low; 310,000 tested, 1.3% active; B-score at 10 µM;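 active = calcium-response B-score plate-corrected more than 3 library SD below zero, starting fluorescence within 5 deviations, no agonist response on first addition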;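 note: peak minus trough fluorescence over baseline after final BAM8-22 challenge near maximal dose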
RGS4 act: RGS4 potentiators or activators, primary screen, cell-based, HEK293 M3R inducible RGS4, calcium flux. 310,000 tested, 0.92% active. carbachol calcium flux Fluo4; active compounds read low. B-score at 10 µM;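 active = B-score of the integrated calcium signal more than 4 SD below the library mean, with starting fluorescence not abnormally high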;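 note: negative B-score means reduced calcium response which marks RGS4 activation or potentiation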
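System – HEK293 FlpIn-TREx cells, stable M3R, doxycycline-inducible RGS4 · Reagent – ECmax carbachol challenge · Times – compound preincubation 20 min at room temperature before agonist · Technique – Fluo4 fluorescence kinetic imaging of calcium · Measure – B score of integrated Fluo4 ratio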
Starred values were filed as active, the others as inactive; i = inactive; x = not tested or not shown; ! = not confirmed by another sample. The list is not random: actives were taken first. Their share in the collection is about 3.5%.

SMILES	MrgX1 allo act	MrgX1 agonist	RGS4 inh	MrgX1 antag	RGS4 act
CCCCCCc1nc2ccccc2c(=O)n1N	9.05*	i	i	i	i
COc1ccc(/C=C/C(=O)Nc2cccc(F)c2)cc1S(=O)(=O)N1CCOCC1	i	i	i	i	i
Cc1ccc(Nc2ccc(NCc3ccccc3)nn2)cc1C	i	i	i	i	i
NC(=O)c1ccc(N2CCCCCC2)c([N+](=O)[O-])c1	i	i	i	-5.65*	i
COc1ccc(C(=O)NCc2ccc3c(c2)OCO3)c(OC)c1	i	i	i	i	i
CN(CCCN1CCCCC1)C(=O)c1cc(COc2ccc(F)cc2F)on1	i	i	i	-7.3*	i
Nc1ccc(C(=O)N/N=C\c2ccc(OC(=O)c3ccccc3Cl)cc2)cc1	i	i	i	i	i
Cc1ccc(Nc2nc(N)nc(CN3CCN(C)CC3)n2)cc1	i	i	i	i	-7.15*
O=C1CCC(/C=C/c2ccccc2)=NN1Cc1ccccc1	10.2*	i	i	i	i
CC1(C)CCc2c([nH]c3ccccc3c2=O)O1	i	i	i	i	-7*
CCc1ccc(NSc2ccccc2[N+](=O)[O-])cc1	6.58*	i	i	i	-8.18*
Cn1ncc([N+](=O)[O-])c1C(=O)N/N=C/c1cccc([N+](=O)[O-])c1	i	i	i	-5.36*	i
CC(C)N1C[C@@]23C=C[C@@H](O2)C(C(=O)OCc2ccccc2)[C@H]3C1=O (stereo partly drawn)	i	i	i	i	i
O=C1CCCCC1C(Nc1ccc(Br)cc1)c1ccccc1 (stereo not drawn)	i	i	i	i	-7.53*
Cc1ccc(N2CC(=O)N(NC(=O)c3sc4nc(C)cc(C)c4c3N)CC2=O)cc1	i	i	i	i	i
COc1ccc(C2=NS(=O)(=O)N(C)C(C(=O)Nc3ccc(C(C)=O)cc3)=C2)cc1OC	i	i	i	i	i
O=C1NC(=O)/C(=C\c2ccc(OCc3cccc([N+](=O)[O-])c3)cc2)N1	i	i	i	i	i
CC(C)c1ccccc1NC(=O)CNCCc1ccc(C(F)(F)F)cc1	i	i	i	i	i
O=C(Nc1ccc(Cl)cc1)Nc1ccc2c(c1)N1CCN=C1S2	i	i	i	-5.25*	i
O=C(CN1CCN(C/C=C/c2ccccc2)CC1)NC(=O)NC1CCCCC1	i	i	i	i	-7*
COc1cc(OC)c(OC)cc1/C=N/NC(=O)CSc1ccccc1F	i	i	i	i	i
COc1ccc(C(=O)/C=C/c2ccc(O)cc2)cc1	i	i	i	i	i
CCCNC(=O)N1CCCC(C(=O)c2cccc(Cl)c2)C1 (stereo not drawn)	i	i	i	i	i
COc1cc(C(=O)N/N=C/c2ccc(OC(=O)c3cccc(C)c3)c(OC)c2)ccc1O	i	i	i	i	-7.06*
NC(N)=NC(=O)c1nc(Cl)c(N2CCCCCC2)nc1N	i	57.4*	x	i	x
SMILES	MrgX1 allo act	MrgX1 agonist	RGS4 inh	MrgX1 antag	RGS4 act
Cc1cc(N/N=C\c2ccccc2)nc(-c2ccccc2O)n1	i	i	i	i	-7.62*
O=C(O)Cc1sc(N/N=C\c2ccncc2)nc1-c1ccccc1	i	i	i	-5.8*	i
O=Cc1ccnc(-c2ccc(OC(=O)c3ccco3)cc2)n1	i	75.5*	i	i	i
CC1(C)CC(=O)C=C(NCc2ccccc2)C1	i	i	i	i	i
CCOC(=O)Nc1ccc2c(c1)N(C(=O)CCN(C)C)c1ccccc1S2	i	i	i	i	-7.01*
Cc1ccc(C2C=C(c3ccccc3)Nc3ncnn32)cc1 (stereo not drawn)	7.81*	i	i	i	i
CC(=O)c1ccc(N=C2C(=O)Nc3ccccc32)cc1	i	29.2*	i	i	i
COc1ccc(C(=O)Nc2ccc(O)c3ccccc23)cc1OC	i	i	i	i	i
COC(=O)c1ccc(N2CCc3ccccc32)c([N+](=O)[O-])c1	7.7*	i	i	i	i
CCc1cc(C(=O)N2CCCC(C(=O)c3ccc(Oc4ccccc4)cc3)C2)n(C)n1 (stereo not drawn)	i	i	i	i	i
CCCSc1nc2c(c(=O)[nH]c(=O)n2C)n1Cc1ccccc1	i	i	i	i	i
COc1cccc(/C=C/C(=O)OCC(=O)c2ccc3c(c2)NC(=O)CO3)c1OC	11.4*	i	i	i	i
Cc1ccc(C(=O)OCC(=O)N2C(C)CCCC2C)cc1S(=O)(=O)N1CCOCC1 (stereo not drawn)	i	i	i	i	i
Cc1cccc(NC(=O)CSc2nc3ccccc3nc2N2CC(C)OC(C)C2)c1 (stereo not drawn)	i	i	i	i	i
O=C1COc2ccc(C(=O)COC(=O)Cc3ccc(F)cc3)cc2N1	i	i	i	i	i
O=C(NCc1nnc(SCC(=O)N2CCCc3ccccc32)o1)c1c(F)cccc1Cl	i	i	i	i	i
Cc1ccc(C)c(C2C(C#N)=C(N)Oc3cc(C)oc(=O)c32)c1 (stereo not drawn)	i	i	i	i	i
COC(=O)C1=NN(C(=O)c2ccccc2)C(O)(c2ccc([N+](=O)[O-])cc2)C1 (stereo not drawn)	i	53.7*	i	i	i
COC(=O)CC1=C(C(=O)OC)C(c2ccncc2)C(C#N)=C(N)O1 (stereo not drawn)	i	i	i	i	i
Clc1ccc2c(NCc3ccccc3)ccnc2c1	i	31.9*	i	i	i
Cc1nn(-c2ccccc2)c(C)c1NC(=O)COC(=O)c1cc(Br)ccc1O	i	i	i	i	-7.15*
Cc1ccc(-c2csc(NC(=O)c3ccc(Br)cc3)c2C(=O)O)cc1	i	30.7*	i	i	i

Screening data deposited in PubChem BioAssay by Johns Hopkins Ion Channel Center.
